Published values pooled from the literature.
Compare with care: the assays were run in different laboratories. In brackets after ≈: the same amount, converted by molar mass.
Organism: Pseudomonas aeruginosa

CCCCCCCCCCCC(=O)OC[C@H]1O[C@@H](n2cc(C)c(=O)[nH]c2=O)C[C@@H]1OC(=O)c1ccc(C(C)(C)C)cc1 has an MBC of 16 µg/mL (≈ 27.4 µM) (microbial killing, broth dilution).
COC(=O)c1cc(-c2cccc(NC(=O)Nc3cccc(F)c3)c2)on1 has an MIC of over 64 µg/mL (microbial growth, broth dilution; ATCC27853).
The MIC50 of ONCc1cc(F)cc(F)c1 is reported as 150 µg/mL (≈ 943 µM) (microbial growth; ATCC15692; 8 h).
The inhibition zone of CC1(C)S[C@@H]2[C@H](NC(=O)[C@H](N)c3ccccc3)C(=O)N2[C@H]1C(=O)O is reported as 32 mm (microbial growth, well diffusion; ATCC27853; 60000 µg/mL).
O=C(O)c1cn(C2CC2)c2cc(N3CCNCC3)c(F)cc2c1=O gave an inhibition zone of 33.5 mm (microbial growth; K799/61; 1000 µg/mL).
CCCCCCCCCCCC(=O)OC[C@H]1O[C@@H](n2cc(C)c(=O)[nH]c2=O)C[C@@H]1O has an MBC of 16 µg/mL (≈ 37.7 µM) (microbial killing, broth dilution).
With COc1cccc(OC)c1C(=O)N[C@@H]1C(=O)N2[C@@H]1SC(C)(C)[C@@H]2C(=O)O the MIC was over 64 µg/mL (microbial growth, broth dilution; ATCCBAA2108; drug-resistant strain).
C[C@@H](O)[C@H]1C(=O)N2C(C(=O)O)=C(S[C@@H]3CN[C@H](C(=O)N(C)C)C3)[C@H](C)[C@H]12 has an MIC90 of 0.25 µg/mL (≈ 0.652 µM) (microbial growth; PAO1).
The MIC of CSc1ccc(/C=C/c2cc(/C=C3\Sc4ccccc4N3CCCN3CCCC3)c3ccccc3[n+]2C)cc1.[I-] is reported as 64 µg/mL (microbial growth, broth dilution; ATCCBAA2108; drug-resistant strain).
O=C(Nc1cccc(-c2cc(C(=O)O)no2)c1)Nc1ccc(Cl)c(Cl)c1 gave an MIC of over 64 µg/mL (microbial growth, broth dilution; ATCC27853).
